molecular target: Serotonin 3 (5-HT3) receptor (Rattus norvegicus) (UniProt P35563+Q9JJ16); assay: Inhibition of 5-HT evoked reflex bradycardia in rat.; format: functional, organism-based
How it was run: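 Anesthetized rats (260–290 g; urethane 1.25 g/kg ip) with blood pressure and heart rate recorded. A submaximal 5-HT dose (6 μg/kg iv) was given repeatedly and heart-rate changes were quantified. Test agents were given iv before 5-HT. ID50 is the dose cutting the 5-HT-evoked response to 50% of control.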

| SMILES | ID50 |
| --- | --- |
| CN1C2CCCC1CC(NC(=O)c1c3ccccc3nn1C)C2 (stereo not drawn) | > 100 µg/kg |
| CN1C2CCC1CC(NC(=O)c1n[nH]c3ccccc13)C2 (stereo not drawn) | 1.2 µg/kg |
| CN1C2CCC1CC(NC(=O)c1ccc3ccccn13)C2 (stereo not drawn) | > 10 µg/kg |
| CCc1cc(C(=O)NC2CC3CCC(C2)N3C)n2ccccc12 (stereo not drawn) | 1 µg/kg |
| CCc1nc(C(=O)NC2CC3CCCC(C2)N3C)c2ccccn12 (stereo not drawn) | 0.5 µg/kg |
| Cc1cc(C(=O)NC2CC3CCC(C2)N3C)n2ccccc12 (stereo not drawn) | 1.6 µg/kg |
| CN1C2CCC1CC(OC(=O)c1nn(C)c3ccccc13)C2 (stereo not drawn) | 1.4 µg/kg |
| CN1C2CCC1CC(OC(=O)c1[nH]nc3ccccc13)C2 (stereo not drawn) | 5.3 µg/kg |
| CCc1nc(C(=O)NC2CC3CCC(C2)N3C)c2ccccn12 (stereo not drawn) | 1 µg/kg |

Now from value to molecule:

| ID50 | SMILES |
| --- | --- |
| 1.1 µg/kg | CN1C2CCCC1CC(NC(=O)c1[nH]nc3ccccc13)C2 (stereo not drawn) |
| 0.6 µg/kg | CCn1nc(C(=O)NC2CC3CCCC(C2)N3C)c2ccccc21 (stereo not drawn) |
| 2 µg/kg | CN1C2CCCC1CC(NC(=O)c1nn(C)c3ccccc13)C2 (stereo not drawn) |
| 1 µg/kg | CN1C2CCCC1CC(NC(=O)c1[nH]nc3ccc(F)cc13)C2 (stereo not drawn) |
| 12.4 µg/kg | CN1C2CCCC1CC(NC(=O)c1[nH]nc3ccc(Cl)cc13)C2 (stereo not drawn) |
| 1.4 µg/kg | CN1[C@@H]2CC[C@H]1C[C@@H](OC(=O)c1c[nH]c3ccccc13)C2 |
| 4.7 µg/kg | CN1C2CCC1CC(NC(=O)c1cc(-c3ccccc3)c3ccccn13)C2 (stereo not drawn) |
| 6.8 µg/kg | CN1C2CCCC1CC(NC(=O)c1cn(C)c3ccccc13)C2 (stereo not drawn) |
| 3.6 µg/kg | Cc1nccn1CC1CCc2c(c3ccccc3n2C)C1=O (stereo not drawn) |
